In ChEMBL document CHEMBL1158629, “Synthesis, in vitro and in vivo evaluation of [11C]MMTP: a potential PET ligand for mGluR1 receptors” (Bioorg Med Chem Lett, 2010):

Assays:
Format in all cases: ADME, organism-based
[1] = Ratio of drug uptake in frontal cortex to cerebellum of baboon brain at 5 +/- 0.5 mCi, iv after 85 mins; conditions: papio hamadryas, in vivo
Procedure, shortened: (§1)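 Fasted baboons were immobilized with ketamine (10 mg/kg, i.m.) and maintained on 1.5~2.0 % isoflurane via endotracheal tube. Core temperature was held at 37°C on a heated water blanket during PET scanning.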

[2] = Ratio of drug uptake in frontal cortex to cerebellum of baboon brain at 5 +/- 0.5 mCi, iv after 35 mins; conditions: papio hamadryas, in vivo; procedure, shortened: as §1
[3] = Ratio of drug uptake in putamen to cerebellum of baboon brain at 5 +/- 0.5 mCi, iv after 35 mins; conditions: papio hamadryas, in vivo; procedure, shortened: as §1
[4] = Metabolic stability in baboon brain assessed as compound remaining at 5 +/- 0.5 mCi, iv after 30 mins; conditions: papio hamadryas, in vivo, 0.5 h
[5] = Ratio of drug uptake in caudate to cerebellum of baboon brain at 5 +/- 0.5 mCi, iv after 35 mins; conditions: papio hamadryas, in vivo; procedure, shortened: as §1
[6] = Ratio of drug uptake in hippocampus to cerebellum of baboon brain at 5 +/- 0.5 mCi, iv after 35 mins; conditions: papio hamadryas, in vivo; procedure, shortened: as §1
[7] = Metabolic stability in baboon brain assessed as compound remaining at 5 +/- 0.5 mCi, iv after 90 mins; conditions: papio hamadryas, in vivo, 1.5 h
[8] = Ratio of drug uptake in hippocampus to cerebellum of baboon brain at 5 +/- 0.5 mCi, iv after 85 mins; conditions: papio hamadryas, in vivo; procedure, shortened: as §1
[9] = Ratio of drug uptake in caudate to cerebellum of baboon brain at 5 +/- 0.5 mCi, iv after 85 mins; conditions: papio hamadryas, in vivo; procedure, shortened: as §1
[10] = Ratio of drug uptake in caudate to cerebellum of baboon brain at 5 +/- 0.5 mCi, iv after 65 mins; conditions: papio hamadryas, in vivo, pooled result: one value given for 5 cell lines, strains, targets or settings; procedure, shortened: as §1
[11] = Ratio of drug uptake in putamen to cerebellum of baboon brain at 5 +/- 0.5 mCi, iv after 85 mins; conditions: papio hamadryas, in vivo; procedure, shortened: as §1
[12] = Ratio of drug uptake in amygdala to cerebellum of baboon brain at 5 +/- 0.5 mCi, iv after 85 mins; conditions: papio hamadryas, in vivo; procedure, shortened: as §1
[13] = Ratio of drug uptake in amygdala to cerebellum of baboon brain at 5 +/- 0.5 mCi, iv after 35 mins; conditions: papio hamadryas, in vivo; procedure, shortened: as §1

`CN(C)c1ccnc2sc3c(=O)n(-c4ccc(O[11CH3])cc4)cnc3c12` gave a Ratio [1] of 1.6, a Ratio [2] of 2 and a Ratio [3] of 2. It also gave a Stability [4] of 45%, a Ratio [5] of 2 and a Ratio [6] of 2. For the same compound, the Stability [7] was 30%, the Ratio [8] was 1.6 and the Ratio [9] was 1.6. The Ratio [10] was 1.65, the Ratio [11] was 1.6 and the Ratio [12] was 1.6. It also gave a Ratio [13] of 2.
